{"source": "ChEMBL document CHEMBL1148178", "about": "“Dicranin, an antimicrobial and 15-lipoxygenase inhibitor from the moss Dicranum scoparium” (1993)", "key": {"[1]": {"test_system": "Escherichia coli", "assay": "Antibacterial activity against Escherichia coli B74-1 after 24 hrs by disk diffusion assay", "format": "functional, organism-based", "how_it_was_run": "(§1)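 Sterile 6 mm filter-paper disc bearing sample set in the centre of a Petri dish of 15 ml plate count agar. Overlaid with 3 ml soft nutrient agar (nutrient broth + 0.7% agar) seeded with 1% of a 16–18 h culture of the test strain. Read-out is the diameter of the growth-free zone around the disc.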"}, "[2]": {"test_system": "Pseudomonas putida", "assay": "Antibacterial activity against Pseudomonas putida T-AQ 18/YF18 after 24 hrs by disk diffusion assay", "format": "functional, organism-based", "how_it_was_run": "as §1"}, "[3]": {"test_system": "Bacillus subtilis", "assay": "Antibacterial activity against Bacillus subtilis NCIB 3610 after 24 hrs by disk diffusion assay", "format": "functional, organism-based", "how_it_was_run": "as §1"}, "[4]": {"test_system": "Enterococcus faecalis", "assay": "Antibacterial activity against Streptococcus faecalis NCIB 775 after 24 hrs by disk diffusion assay", "format": "functional, organism-based", "how_it_was_run": "as §1"}, "[5]": {"test_system": "Geobacillus stearothermophilus", "assay": "Antibacterial activity against Bacillus stearothermophilus NCA 1518 after 24 hrs by disk diffusion assay", "format": "functional, organism-based", "how_it_was_run": "as §1"}, "[6]": {"test_system": "Bacillus cereus", "assay": "Antibacterial activity against Bacillus cereus NCIB 3329 after 24 hrs by disk diffusion assay", "format": "functional, organism-based", "how_it_was_run": "as §1"}, "[7]": {"test_system": "Salmonella typhimurium", "assay": "Antibacterial activity against Salmonella Typhimurium NCIB 10248 after 24 hrs by disk diffusion assay", "format": "functional, organism-based", "details": "Salmonella enterica subsp. enterica serovar Typhimurium", "how_it_was_run": "as §1"}, "[8]": {"test_system": "Pseudomonas aeruginosa", "assay": "Antibacterial activity against Pseudomonas aeruginosa ATCC 10145 after 24 hrs by disk diffusion assay", "format": "functional, organism-based", "how_it_was_run": "as §1"}, "[9]": {"test_system": "Staphylococcus aureus", "assay": "Antibacterial activity against Staphylococcus aureus T-AQ 49/YF29 after 24 hrs by disk diffusion assay", "format": "functional, organism-based", "how_it_was_run": "as §1"}, "[10]": {"test_system": "Glycine max", "assay": "Inhibition of soybean 15-LOX at 4 uM", "how_it_was_run": "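15-lipoxygenase assay run by a literature method with arachidonic acid (40 μM) as substrate.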"}}, "note": "Active and inactive are the calls of the source. The rule behind the calls is not given here."}
{"smiles": "CC/C=C\\C/C=C\\C/C=C\\C/C=C\\CCCCC(=O)O", "values": [{"measurement": "Activity", "setting": "[1]", "result": "Active"}, {"measurement": "Activity", "setting": "[2]", "result": "Active"}, {"measurement": "Activity", "setting": "[3]", "result": "Active"}, {"measurement": "Activity", "setting": "[4]", "result": "Active"}, {"measurement": "Activity", "setting": "[5]", "result": "Active"}, {"measurement": "Activity", "setting": "[6]", "result": "Active"}, {"measurement": "Activity", "setting": "[7]", "result": "Active"}, {"measurement": "Activity", "setting": "[8]", "result": "Active"}, {"measurement": "Activity", "setting": "[9]", "result": "Active"}]}
{"smiles": "CCCCCC#CCC#CCC#CCC#CCCCC(=O)O", "values": [{"measurement": "inhibition", "setting": "[10]", "result": 95, "unit": "%"}]}
